In data set [1] the target is T1, RAC-beta serine/threonine-protein kinase (Homo sapiens, UniProt P31751). Put plainly: Inhibition of Akt2. An outline of the steps: (§1)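 In vitro enzyme inhibition assay following a previously reported protocol. Each IC50 is the average of at least three determinations.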
Data set [2] is described as follows: Solubility at pH 7.4 in 98% saline. In kind it is physicochemical.
Data set [3] in a line: Inhibition of PKC. The procedure, abridged: as §1
Data set [4] can be described thus: Inhibition of PKA. The procedure, abridged:
as §1

The target of data set [5] is T2, RAC-alpha serine/threonine-protein kinase (Homo sapiens, UniProt P31749). Put plainly: Inhibition of Akt1. An outline of the steps: as §1
Data set [6] addresses T3, RAC-gamma serine/threonine-protein kinase (Homo sapiens, UniProt Q9Y243). In words: Inhibition of Akt3 by cell-based IPKA assay.
For data set [7], the target named is T1, RAC-beta serine/threonine-protein kinase. Put plainly: Inhibition of Akt2 by cell-based IPKA assay.
The target in data set [8] is T4, Serine/threonine-protein kinase Sgk1 (Homo sapiens, UniProt O00141).
T4 sequence (O00141 whole entry): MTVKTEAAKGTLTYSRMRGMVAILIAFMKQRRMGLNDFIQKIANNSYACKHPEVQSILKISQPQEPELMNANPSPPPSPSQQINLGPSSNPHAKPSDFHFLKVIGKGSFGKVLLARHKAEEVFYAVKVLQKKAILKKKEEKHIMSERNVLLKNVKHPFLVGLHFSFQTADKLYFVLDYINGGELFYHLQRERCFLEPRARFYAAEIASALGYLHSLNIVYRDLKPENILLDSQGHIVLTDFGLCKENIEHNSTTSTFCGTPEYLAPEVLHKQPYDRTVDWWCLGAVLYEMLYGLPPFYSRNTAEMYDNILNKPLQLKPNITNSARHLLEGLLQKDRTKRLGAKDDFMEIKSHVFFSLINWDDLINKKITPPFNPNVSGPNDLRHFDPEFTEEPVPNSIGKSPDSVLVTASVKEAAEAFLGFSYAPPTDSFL
Put plainly: Inhibition of SGK. The procedure, abridged: as §1

Data set [9] concerns the target T2, RAC-alpha serine/threonine-protein kinase. In words: Inhibition of Akt1 by cell-based IPKA assay.
The target of data set [10] is T3, RAC-gamma serine/threonine-protein kinase. Put plainly: Inhibition of Akt3.

We go through six compounds from ChEMBL document CHEMBL1143241, “Development of potent, allosteric dual Akt1 and Akt2 inhibitors with improved physical properties and cell activity” (Bioorg Med Chem Lett, 2008).

One may read the IC50 as the concentration that inhibits the measured activity by half. A higher IC50 goes with a need for much substance. One may read the solubility as the dissolved amount per volume that the medium holds. Higher therefore signals a readily soluble substance.

In brackets after ≈: the same amount, converted by molar mass.

T1 sequence (P31751 whole entry): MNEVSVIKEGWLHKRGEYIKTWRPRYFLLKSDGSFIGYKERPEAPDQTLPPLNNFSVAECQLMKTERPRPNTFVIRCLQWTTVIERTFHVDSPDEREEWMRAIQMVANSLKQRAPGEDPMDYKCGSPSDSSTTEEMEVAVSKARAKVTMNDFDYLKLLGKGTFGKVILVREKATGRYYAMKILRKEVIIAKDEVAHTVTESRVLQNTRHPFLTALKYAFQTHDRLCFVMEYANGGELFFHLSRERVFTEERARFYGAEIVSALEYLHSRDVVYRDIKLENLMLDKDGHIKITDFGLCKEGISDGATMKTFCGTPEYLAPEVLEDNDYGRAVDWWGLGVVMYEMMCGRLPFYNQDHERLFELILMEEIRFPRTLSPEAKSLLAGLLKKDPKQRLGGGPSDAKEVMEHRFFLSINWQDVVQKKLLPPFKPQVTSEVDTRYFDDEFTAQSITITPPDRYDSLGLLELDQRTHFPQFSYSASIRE
T2 sequence (P31749 whole entry): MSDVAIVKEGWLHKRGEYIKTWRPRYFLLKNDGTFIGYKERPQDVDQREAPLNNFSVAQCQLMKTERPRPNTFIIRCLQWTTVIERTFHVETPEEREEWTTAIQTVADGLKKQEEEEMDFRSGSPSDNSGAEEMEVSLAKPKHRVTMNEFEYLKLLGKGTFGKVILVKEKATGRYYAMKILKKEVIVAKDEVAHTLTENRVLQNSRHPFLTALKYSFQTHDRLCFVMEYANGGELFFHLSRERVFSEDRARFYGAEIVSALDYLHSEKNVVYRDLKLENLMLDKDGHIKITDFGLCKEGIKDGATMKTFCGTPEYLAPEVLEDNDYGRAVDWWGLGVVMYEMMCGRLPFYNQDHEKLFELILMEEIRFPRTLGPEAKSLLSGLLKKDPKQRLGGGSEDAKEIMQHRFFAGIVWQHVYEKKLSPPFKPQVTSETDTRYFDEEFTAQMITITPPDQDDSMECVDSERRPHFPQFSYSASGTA
T3 sequence (Q9Y243 whole entry): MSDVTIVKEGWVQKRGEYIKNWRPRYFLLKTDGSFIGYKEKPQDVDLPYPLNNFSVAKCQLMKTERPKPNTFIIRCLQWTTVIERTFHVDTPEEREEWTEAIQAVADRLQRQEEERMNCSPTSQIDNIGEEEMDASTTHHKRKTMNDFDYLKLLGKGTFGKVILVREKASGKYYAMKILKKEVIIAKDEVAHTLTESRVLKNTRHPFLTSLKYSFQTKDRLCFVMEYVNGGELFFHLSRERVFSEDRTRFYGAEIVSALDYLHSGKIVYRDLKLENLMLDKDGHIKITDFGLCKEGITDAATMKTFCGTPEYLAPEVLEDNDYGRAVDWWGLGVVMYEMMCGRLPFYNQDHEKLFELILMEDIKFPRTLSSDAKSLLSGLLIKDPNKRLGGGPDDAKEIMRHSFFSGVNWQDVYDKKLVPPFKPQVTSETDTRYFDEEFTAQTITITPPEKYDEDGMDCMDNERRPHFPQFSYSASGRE

For `CCN(CC)CCNC(=O)c1ccc2nc(-c3ccc(CN4CCC(n5c(=O)[nH]c6ccccc65)CC4)cc3)c(-c3ccccc3)nc2c1`, the IC50 in [1] was 0.359 µM; in [3], above 50 µM; in data set [4] it was above 50 µM; in data set [5], 0.458 µM; in data set [6], 8 µM; in data set [7] it was 0.617 µM. Moreover, the IC50 in data set [8] is above 50 µM; in [9] it was 0.368 µM; in [10] it was 7.4 µM. The compound further came in with a solubility in [2] of 18 mg/mL (≈ 27.5 mM).

The compound `O=C(O)c1ccc2nc(-c3ccccc3)c(-c3ccc(CN4CCC(n5c(=O)[nH]c6ccccc65)CC4)cc3)nc2c1` yielded a solubility in [2] of 18 mg/mL (≈ 32.4 mM).

`O=c1[nH]c2ccccc2n1C1CCN(Cc2ccc(-c3nc4cc(-c5nnn[nH]5)ccc4nc3-c3ccccc3)cc2)CC1`: the concentration in solution in data set [2] (solubility) was 18 mg/mL (≈ 31.1 mM).

`O=C(O)c1ccc2nc(-c3ccc(CN4CCC(n5c(=O)[nH]c6ccccc65)CC4)cc3)c(-c3ccccc3)nc2c1` returned a solubility in data set [2] of 18 mg/mL (≈ 32.4 mM).

In turn, `O=c1[nH]c2ccccc2n1C1CCN(Cc2ccc(-c3nc4ccc(-c5nnn[nH]5)cc4nc3-c3ccccc3)cc2)CC1` came in with a solubility in data set [2] of 18 mg/mL (≈ 31.1 mM).

Consider `CCN(CC)CCNC(=O)c1ccc2nc(-c3ccccc3)c(-c3ccc(CN4CCC(n5c(=O)[nH]c6ccccc65)CC4)cc3)nc2c1`, for which the IC50 in data set [1] is 0.212 µM; in data set [3], above 50 µM; in [4], above 50 µM; in data set [5] it was 0.138 µM; in data set [6], above 10 µM; in data set [7], 0.276 µM. Also, the IC50 in data set [8] was above 50 µM; in data set [9], 0.253 µM; in [10], 7.2 µM. Besides, the concentration in solution in data set [2] (solubility) came to 18 mg/mL (≈ 27.5 mM).
